The values that follow come from ChEMBL document CHEMBL1671709, “Small-molecule screening using a whole-cell viral replication reporter gene assay identifies 2-{[2-(benzoylamino)benzoyl]amino}-benzoic acid as a novel antiadenoviral compound” (Antimicrob Agents Chemother, 2010).

The test system of data set [1] is Human adenovirus 5. Put plainly: Inhibition of [35S]-labeled Human adenovirus type 5 F2853-5b binding to human A549 cells at 15 uM. In kind it is functional, organism-based. The essentials:
(§1)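 A549 cells detached with 0.05% EDTA, allowed to recover 1 h, then suspended in PBS with 1% FBS and 0.01% NaN3 (200,000/well) on ice. Compound at 5 and 15 µM final, DMSO <1%, plus 5 pg 35S-labeled Ad5 or Ad11p virions per cell, rocked 1 h on ice. Cells washed three times; bound radioactivity counted by liquid scintillation. Three independent duplicate experiments.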

A short description of data set [2]: Cytotoxicity against human K562 cells assessed as viable cells after 24 hrs by MTT assay. The format is cell-based. The note with it: read-out: Activity. The essentials: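 K562 cells (50,000/well) in phenol-red-free RPMI with 5% FBS, compound at 50 µM final (serial 25–0.78 µM in triplicate for dose-response), 24 h at 37 °C, 5% CO2, after the GFP fluorescence read. MTT added for 2 h, formazan dissolved in acidic isopropanol/Triton X-100, absorbance at 570 nm.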
On the technique in general: Formazan colour is commonly taken as a measure of viable cells.

The subject of data set [3] is A549. Put plainly: Inhibition of [35S]-labeled Human adenovirus type 11p slobitski binding to human A549 cells at 15 uM. In kind it is functional, cell-based. As to conditions: Human adenovirus 11p. In short, it runs like this:
as §1

In data set [4] the test system is Human adenovirus 5. The data set is described as follows: Antiviral activity against Human adenovirus type 5 F2853-5b infected in human A549 cells assessed as inhibition of hexon protein expression after 24 hrs using propidium iodide by FACS analysis. The format is functional, organism-based. The note with it: in the assay text read “using anti-hexon monoclonal antibody” for “using propidium iodide”. The essentials: (§2)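 A549 cells (~2×10^5) seeded the day before. Compound (5 and 15 µM) added together with virus, 1 pg Ad5 or 0.5 pg Ad11p virions per cell, in DMEM with 1% FBS, DMSO <1%. After 24 h at 37 °C cells fixed in 2% paraformaldehyde and permeabilized with saponin. Stained with anti-hexon mouse monoclonal then Alexa Fluor 488 anti-mouse; read by flow cytometry. Two independent duplicate experiments.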
For orientation: A flow cytometer gives signals particle by particle.

Data set [5] concerns A549. The data set is described as follows: Antiviral activity against Human adenovirus type 11p slobitski infected in human A549 cells assessed as inhibition of hexon protein expression after 24 hrs using propidium iodide by FACS analysis. In kind it is functional, cell-based. As to conditions: Human adenovirus 11p, in the assay text read “using anti-hexon monoclonal antibody” for “using propidium iodide”. The essentials:
as §2

The nature of data set [6]: Cytotoxicity against human A549 cells by XTT assay. The format is cell-based. In short, it runs like this: (§3)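 About 50,000 A549 cells seeded the day before; compound titrated in DMEM with 1% FBS for 24 h. XTT then added and incubated 2 h at 37 °C, with absorbance read at 450 nm. CC50 is the concentration leaving 50% of cells viable. Selectivity index is CC50 divided by the QPCR EC50 for each virus. Three independent duplicate experiments.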

Data set [7] is described as follows: Selectivity index, ratio of CC50 for human A549 cells to EC50 for Human adenovirus type 5. The format is toxicity, cell-based. The note with it: read-out: Selectivity Index. In short, it runs like this: as §3
Data set [8] is described as follows: Selectivity index, ratio of CC50 for human A549 cells to EC50 for Human adenovirus type 11p. The format is toxicity, cell-based. The note with it: read-out: Selectivity Index. In short, it runs like this: as §3
For data set [9], the system named is A549. Put plainly: Cytotoxicity against human A549 cells assessed as dead cells at 15 uM after 24 hrs using PI by FACS analysis. In kind it is cell-based. As to conditions: a549, 24 h. In short, it runs like this: (§4)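 A549 cells (2×10^5) seeded the day before in DMEM with 1% FBS; K562 cells (200,000) in RPMI 1640 with 5% FBS added just before compound. Compound at 5 and 15 µM, DMSO <1%, 24 h at 37 °C, 5% CO2. Cells washed, resuspended in PBS with 1 µg propidium iodide; dead cells counted by flow cytometry. Two independent duplicate experiments.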

The next data set concerns K562. The data set is described as follows: Cytotoxicity against human K562 cells assessed as dead cells at 15 uM after 24 hrs using PI by FACS analysis. As to conditions: k562, 24 h. The format is cell-based. In short, it runs like this:
as §4

The nature of data set [10]: Cytotoxicity against human Fibroblast cells assessed as dead cells at 15 uM after 24 hrs using PI by FACS analysis. The format is cell-based.
Data set [11] in a line: Antiviral activity against Human adenovirus type 31 1315/63 infected in A549 cells assessed as inhibition of DNA replication by QPCR assay. In kind it is functional, cell-based, Human adenovirus 31. The note with it: Human mastadenovirus A, 1315/63, A549. In short, it runs like this: (§5)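 A549 cells (about 10^5/well) were seeded the day before. Compound (0.5–15 µM, DMSO <1%) and 1 pg virions/cell were added together in DMEM with 1% FBS and held 24 h at 37°C. DNA was then extracted and viral genomes counted by TaqMan QPCR (AdDF probe, Ad5 or Ad11 DNA standards 5–5×10^5 copies), normalized to RNase P. EC50 is the 50% replication inhibition point, from at least two independent duplicate experiments.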

A short description of data set [12]: Antiviral activity against Human adenovirus type 11p slobitski infected in A549 cells assessed as inhibition of DNA replication by QPCR assay. The format is functional, cell-based, Human adenovirus 11p. As to conditions: Human mastadenovirus B. The essentials: as §5
In data set [13] the test system is Human adenovirus 5. Put plainly: Antiviral activity against Human adenovirus type 5 F2853-5b infected in A549 cells assessed as inhibition of DNA replication by QPCR assay. The format is functional, organism-based. The note with it: Human mastadenovirus C. In short, it runs like this:
as §5

In the next data set the test system is Human adenovirus D37. Put plainly: Antiviral activity against Human adenovirus type 37 1477 infected in A549 cells assessed as inhibition of DNA replication by QPCR assay. The note with it: Human mastadenovirus D, 1477, A549. The format is functional, organism-based. The essentials: as §5
Data set [14] is described as follows: Antiviral activity against Human adenovirus type 4 RI-67 infected in A549 cells assessed as inhibition of DNA replication by QPCR assay. In kind it is functional, cell-based, Human adenovirus 4. As to conditions: Human mastadenovirus E, RI-67, A549. In short, it runs like this: as §5
Data set [15] can be described thus: Antiviral activity against Human adenovirus type 41 Tak infected in A549 cells assessed as inhibition of DNA replication by QPCR assay. In kind it is functional, cell-based, Human adenovirus 41. As to conditions: Human mastadenovirus F. The essentials:
as §5

Data set [16] is described as follows: Antiviral activity against Human adenovirus type 11p in human K562 cells harboring green fluorescent protein-expressing RCAd11pGFP vector assessed as inhibition of RCAd11pGFP genome expression at 50 uM relative to untreated control. In kind it is functional, Human adenovirus 11p. As to conditions: Human mastadenovirus B. The essentials: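 Single-point screen done once in K562 cells (50,000/well) in phenol-red-free RPMI with 5% FBS, with RCAd11pGFP at 1 pg/cell. Compound was at 50 µM final, from a 5 mM DMSO stock. Each plate held six DMSO-only uninfected wells and six infected DMSO wells. After 24 h at 37°C in 5% CO2, GFP fluorescence was read at 485 nm, then MTT viability.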

Data set [17] can be described thus: Antiviral activity against Human adenovirus type 11p in human K562 cells harboring green fluorescent protein-expressing RCAd11pGFP vector assessed as inhibition of RCAd11pGFP genome expression. In kind it is functional, cell-based, Human adenovirus 11p. The note with it: Human mastadenovirus B. The essentials:
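K562 cells (50,000/well) in phenol-red-free RPMI with 5% FBS, infected with RCAd11pGFP at 1 pg/cell. The 5 mM DMSO stock was diluted 1:1 serially from 25 to 0.78 µM, with final DMSO <1%, run in triplicate.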

In data set [18] the test system is A549. Put plainly: Antiviral activity against Human adenovirus type 11p in human A549 cells harboring green fluorescent protein-expressing RCAd11pGFP vector assessed as inhibition of RCAd11pGFP genome expression. The note with it: Human adenovirus 11p. In kind it is functional, cell-based.
Data set [19] concerns Human adenovirus 5. The data set is described as follows: Antiviral activity against Human adenovirus type 5 infected in human A549 cells assessed as inhibition of viral replication by QPCR at 5 uM after 24 hrs. The format is functional, organism-based. The essentials: (§6)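 A549 cells (~10^5/well) seeded the day before; compound (0.5–15 µM) and 1 pg Ad virions per cell added together in DMEM with 1% FBS, final DMSO <1%. After 24 h at 37 °C, 5% CO2, cells harvested and DNA extracted. Viral genomes quantified by real-time PCR against Ad5 DNA standard curves, normalized to cellular RNase P. EC50 taken as 50% inhibition of replication; three independent duplicate experiments.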

Data set [20] relates to Human adenovirus 5. The data set is described as follows: Antiviral activity against Human adenovirus type 5 infected in human A549 cells assessed as inhibition of viral replication by QPCR at 15 uM after 24 hrs. The format is functional, organism-based. In short, it runs like this: as §6
Data set [21] deals with Human adenovirus 5. The data set is described as follows: Antiviral activity against Human adenovirus type 5 infected in human A549 cells assessed as inhibition of viral replication by QPCR after 24 hrs. In kind it is functional, organism-based. The note with it: Human mastadenovirus C, A549, 24 h. In short, it runs like this: as §6
A short description of data set [22]: Antiviral activity against Human adenovirus type 11p infected in human A549 cells assessed as inhibition of viral replication by QPCR after 24 hrs. In kind it is functional, cell-based, Human adenovirus 11p. As to conditions: Human mastadenovirus B, A549, 24 h. In short, it runs like this:
as §6

Active and inactive are the calls of the source. The calls are words filed in the database; no cut-off is given here.

What is called inhibition is the relative decrease from the control value, in per cent. For orientation: CC50 means the concentration at which the toxic effect on the cells reaches its halfway point. Lower therefore signals harm at low concentration. The EC50 is the concentration at which the effect is half-maximal. For the compound `O=C(Nc1ccccc1C(=O)Nc1ccccc1C(=O)O)c1ccccc1`, the inhibition entry in the data set with Human adenovirus 5 [1] and in the data set with A549 [3] was “inactive” in each case. Moreover, the viability at 24 h in [2] turned out to be 100%. Also, the inhibition result in the data set on Human adenovirus 5 [4] and in the data set on A549 [5] was “Dose-dependent effect” each time. Also, the CC50 in data set [6] stood at 199 µM. Further, the values for the selectivity ratio in data set [7] and in [8] were 54 and 68, respectively. Moreover, the Activity (with A549 [9]; with K562; in data set [10]) was < 2% each time. The 50% effective concentration (EC50) in data set [11] came out at 3.9 µM; in [12], 2.9 µM; in the data set with Human adenovirus 5 [13] it was 3.7 µM; in the data set with Human adenovirus D37, 4.7 µM; in data set [14], 3.6 µM; in data set [15], 2.4 µM. Besides, the EC50 in data set [17] was 28.6 µM; in the data set on Human adenovirus 5 [21] it was 3.7 µM; in [22], 2.9 µM. Besides, the inhibition at 50 µM in [16] stood at 100%. Also, the inhibition entry with A549 [18], with Human adenovirus 5 [19] and with Human adenovirus 5 [20] was “Active” throughout.
On to `Nc1ccn(C[C@@H](CO)OCP(=O)(O)O)c(=O)n1` [CIDOFOVIR], for which the concentration for a half-maximal effect (EC50) in data set [12] is 16.5 µM; in the data set with Human adenovirus 5 [13], 19.9 µM.
`O=C(Nc1ccccc1C(=O)Nc1ccccc1C(=O)Nc1ccccc1C(=O)O)c1ccccc1`: the inhibition entry in the data set with Human adenovirus 5 [19] and in the data set on Human adenovirus 5 [20] was “inactive” each time.
On to `O=C(Nc1ccccc1C(=O)O)c1ccccc1`, for which the inhibition entry with Human adenovirus 5 [19] and with Human adenovirus 5 [20] was “inactive” throughout.
